According to ChEMBL document CHEMBL4368894, “Fluorine substituted methoxyphenylalkyl amides as potent melatonin receptor agonists” (Medchemcomm, 2019):
Activity calls are given as the source filed them. The rule behind the calls is not given here.

Tests used:
[1] = target: T1, Melatonin receptor type 1C (Xenopus laevis) (UniProt P49219); experiment: Antagonist activity at Melatonin receptor type 1C in Xenopus laevis melanophores assessed as inhibition of melatonin-induced pigment aggregation response pre-incubated 60 mins before melatonin addition by microtiter plate reader based absorbance detection assay; design: concentration or dose not given beside the values
T1 sequence (whole entry): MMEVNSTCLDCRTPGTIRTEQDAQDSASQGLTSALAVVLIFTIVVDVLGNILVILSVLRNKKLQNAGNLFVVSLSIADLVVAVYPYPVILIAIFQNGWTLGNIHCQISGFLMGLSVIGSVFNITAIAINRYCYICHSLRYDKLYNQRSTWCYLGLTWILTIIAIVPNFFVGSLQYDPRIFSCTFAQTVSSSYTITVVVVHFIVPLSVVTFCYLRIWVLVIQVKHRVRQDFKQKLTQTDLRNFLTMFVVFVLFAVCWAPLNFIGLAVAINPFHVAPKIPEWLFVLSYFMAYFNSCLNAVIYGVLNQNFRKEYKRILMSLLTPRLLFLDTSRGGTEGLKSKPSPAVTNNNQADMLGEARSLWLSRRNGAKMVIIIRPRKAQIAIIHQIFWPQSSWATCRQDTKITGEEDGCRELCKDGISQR
In short: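 Melanophores pre-equilibrated 1 h in 0.7 x L-15 medium containing 1 mg·mL⁻¹ bovine albumin. Antagonist (10⁻⁵ M) added 60 min ahead of melatonin, and melatonin concentration-response curves run with and without it. Pigment aggregation read as 630 nm absorbance change, 1-(A_f/A_i). pK_B taken as log(concentration ratio – 1) – log[antagonist]. Solvent at most 1% v/v.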

[2] = target: T1, Melatonin receptor type 1C (Xenopus laevis); experiment: Agonist activity at Melatonin receptor type 1C in Xenopus laevis melanophores assessed as induction of pigment aggregation response by microtiter plate reader based absorbance detection assay relative to melatonin
In short: (§1)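 Cultured melanophores (about 6-8 x 10³ per well) switched to 0.7 x L-15 medium with 1 mg·mL⁻¹ bovine albumin 1 h before concentration-response runs, in which pigment stays dispersed. Aggregation read as absorbance at 630 nm before and after drug, expressed as fractional change 1-(A_f/A_i). Drugs diluted fresh from 10⁻² M methanol or DMSO stocks; final solvent at most 1% v/v.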

[3] = target: T2, Melatonin receptor type 1C (Xenopus laevis, UniProt P49219); experiment: Agonist activity at Melatonin receptor type 1C in Xenopus laevis melanophores assessed as induction of pigment aggregation response by microtiter plate reader based absorbance detection assay; in short: as §1
T2 sequence (P49219 whole entry): T1 sequence (whole entry)

[4] = target: T1, Melatonin receptor type 1C (Xenopus laevis); experiment: Antagonist activity at Melatonin receptor type 1C in Xenopus laevis melanophores assessed as inhibition of melatonin-induced pigment aggregation response up to 10^-4M pre-incubated 60 mins before melatonin addition by microtiter plate reader based absorbance detection assay

inhibition [1] | Efficacy [2] | EC50 [3] | inhibition [4] | Compound
44% | 43% | 1350 nM |  | CCCC(=O)NCc1cc(OC)ccc1F
23% | 69% | 2400 nM |  | CCC(=O)NCc1cc(OC)ccc1F
 | 100% | 0.0229 nM | inactive | CCCC(=O)NCC(C)(C)c1ccc(F)c(OC)c1
 | 100% | 20.4 nM | inactive | COc1ccc(F)c(CCCNC(C)=O)c1
 | 100% | 93.3 nM | inactive | CCC(=O)NCC(C)(C)c1ccc(OC)c(F)c1
 | 77% | 1510 nM | inactive | COc1ccc(CNC(C)=O)cc1F
37% | 57% | 661 nM |  | CCCC(=O)NCc1ccc(OC)c(F)c1
 | 100% | 9.55 nM | inactive | CCCC(=O)NCCCc1cc(OC)ccc1F
 | 89% | 1.1 nM | inactive | CCC(=O)NCCCc1ccc(F)c(OC)c1
 | 100% | 182 nM | inactive | COc1ccc(F)c(C(C)(C)CNC(C)=O)c1
 | 80% | 1350 nM | inactive | CCC(=O)NCCc1ccc(OC)c(F)c1
8% | 78% | 871 nM |  | CCC(=O)NCCCc1ccc(OC)c(F)c1
 | 100% | 251 nM | inactive | CCCC(=O)NCCc1cc(OC)ccc1F
 |  | 0.123 nM |  | COc1ccc2[nH]cc(CCNC(C)=O)c2c1 [MELATONIN]
19% | 73% | 417 nM |  | CCCC(=O)NCCCc1ccc(OC)c(F)c1
 | 86% | 2880 nM | inactive | CCC(=O)NCc1ccc(F)c(OC)c1
 | 100% | 1.82 nM | inactive | COc1cc(C(C)(C)CNC(C)=O)ccc1F
 | 100% | 269 nM | inactive | CCC(=O)NCC(C)(C)c1cc(OC)ccc1F
100% |  |  |  | CC(=O)NCCc1c(Cc2ccccc2)[nH]c2ccccc12

inhibition [1] | Efficacy [2] | EC50 [3] | inhibition [4] | Compound
 | 100% | 81.3 nM | inactive | COc1ccc(C(C)(C)CNC(C)=O)cc1F
 | 100% | 794 nM | inactive | CCC(=O)NCCc1cc(OC)ccc1F
 | 100% | 66.1 nM | inactive | CCCC(=O)NCCc1ccc(F)c(OC)c1
 | 89% | 0.891 nM | inactive | CCCC(=O)NCCCc1ccc(F)c(OC)c1
 | 100% | 275 nM | inactive | COc1cc(CCNC(C)=O)ccc1F
 | 75% | 2510 nM | inactive | CCCC(=O)NCc1ccc(F)c(OC)c1
 | 79% | 1820 nM | inactive | COc1ccc(CCCNC(C)=O)cc1F
24% | 51% | 1050 nM |  | CCC(=O)NCc1ccc(OC)c(F)c1
 | 100% | 1950 nM | inactive | COc1ccc(F)c(CNC(C)=O)c1
 | 100% | 85.1 nM | inactive | CCC(=O)NCCc1ccc(F)c(OC)c1
 | 83% | 2090 nM | inactive | COc1cc(CNC(C)=O)ccc1F
 | 100% | 97.7 nM | inactive | CCCC(=O)NCC(C)(C)c1cc(OC)ccc1F
 | 100% | 3.72 nM | inactive | CCC(=O)NCCCc1cc(OC)ccc1F
 | 92% | 3.89 nM | inactive | COc1cc(CCCNC(C)=O)ccc1F
 | 80% | 2400 nM | inactive | COc1ccc(CCNC(C)=O)cc1F
 | 100% | 79.4 nM | inactive | CCCC(=O)NCC(C)(C)c1ccc(OC)c(F)c1
 | 100% | 2450 nM | inactive | COc1ccc(F)c(CCNC(C)=O)c1
48% | 52% | 1200 nM |  | CCCC(=O)NCCc1ccc(OC)c(F)c1
 | 100% | 0.537 nM | inactive | CCC(=O)NCC(C)(C)c1ccc(F)c(OC)c1

Compound | inhibition [1] | Efficacy [2] | EC50 [3] | inhibition [4]
CCCC(=O)NC(C)Cc1ccc(F)c(OC)c1 (stereo not drawn) |  | 89% | 105 nM | inactive
